Assay results: publication PMC9514665 (Neuropharmacology, 2021)
Values joined by “and” are separate entries in the source; they are usually repeats but may differ in a detail not shown here. Equal values may be shown once. Read-outs that look alike come from different tables or passages of the source. Marks after values point to notes of the source that are not given here.

Tests used:
[1] = Pharmacokinetic analysis in mouse plasma and brain after i.p. injection; type: in vivo
[2] = tested on: F1.Scn1a^+/− mice; experiment: Hyperthermia-induced seizures; type: in vivo, mouse
How it was run: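 Male and female F1.Scn1a+/− mice at P14–16 received i.p. dosing (10 mL/kg; vehicle ethanol:Tween 80:saline 1:1:18). A rectal probe was inserted 15 min before the post-dose time point (30 or 60 min, set by PK), followed by 5-min acclimation. Core temperature was raised 0.5°C every 2 min until first clonic convulsion with loss of posture, or to 42.5°C with a 3-min hold. n = 17–22 per group; logrank Mantel-Cox.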

[3] = type: in vivo, mouse; details: for concentration at 60 min: both, F1.Scn1a+/−, mouse, in vivo, Plasma Concentration; for concentration at 60 min / Plasma Concentration: F1.Scn1a^+/− mice; for Plasma Concentration: 30 min
[4] = type: in vivo, mouse; details: 350 mg/kg chow, subchronic oral
[5] = tested on: F1.Scn1a^+/− mice; experiment: Spontaneous seizures and survival; type: in vivo, mouse; details: 350 mg ABX-1431/kg chow
How it was run: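 Male and female F1.Scn1a+/− mice had one hyperthermia-induced seizure at P18, then were randomised to untreated or 350 mg/kg medicated chow made from irradiated powdered diet. Continuous 60-h video recording was used to count and score spontaneous GTCS. Treatment continued to P30 for survival. Fisher's exact test covered seizure-free and hindlimb-extension proportions, Mann-Whitney covered frequency, and logrank covered survival.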

[6] = tested on: 2-arachidonoylglycerol (2-AG); experiment: Hippocampal 2-AG concentrations after ABX-1431 treatment; type: in vivo, mouse; details: F1.Scn1a^+/− mice
[7] = tested on: anandamide (AEA); experiment: Hippocampal anandamide concentrations after ABX-1431 treatment; type: in vivo, mouse; details: acute i.p. treatment; F1.Scn1a^+/− mice
How it was run: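 Acute i.p. dosing of F1.Scn1a+/− mice in ethanol:Tween 80:saline (1:1:18), 10 mL/kg. Whole brains were taken 60 min post-dose after hyperthermia testing, by cervical dislocation without anaesthesia, and snap frozen. Hippocampi were Dounce-homogenised and spun at 20,000g for 30 min at 4°C. Supernatant underwent dichloromethane:methanol (2:1)/0.88% KCl liquid-liquid extraction on ice, avoiding plastics. Analysis was by UHPLC-triple quadrupole LC-MS/MS against external calibration curves. 2-AG: Brown-Forsythe ANOVA, Dunnett's T3. Anandamide: Kruskal-Wallis.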

[8] = tested on: CB1 receptor; experiment: Hippocampal CB1 receptor expression by immunoblotting after subchronic treatment; type: in vivo, mouse; details: subchronic 350 mg ABX-1431/kg chow; F1.Scn1a^+/− mice; p = 0.0077
How it was run: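 Hippocampi from F1.Scn1a+/− mice, untreated or fed 350 mg/kg chow, were Dounce-homogenised in buffered 0.32 M sucrose. Membranes were isolated by sequential 2,000g and 20,000g spins at 4°C and protein quantified by Bradford. Membrane protein (20 μg) was run on 10% SDS-PAGE and transferred to PVDF. Rabbit anti-CB1 was detected with fluorescent secondaries (1:20,000). Densitometry was normalised to β-tubulin; Student's t-test.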

[9] = tested on: F1.Scn1a^+/− mice; details: 2017, cited from earlier work
[10] = tested on: neuropathic pain model; details: combined with the MAGL inhibitor JZL184; ref Slivicki et al., 2018; cited from earlier work
[11] = Aqueous solubility; type: physicochemical
[12] = Oral bioavailability after subchronic oral administration; type: in vivo, mouse; details: sufficient plasma concentrations not achieved
[13] = molecular target: CB1 receptor; details: ref Laprairie et al., 2017; cited from earlier work
[14] = tested on: Genetic Absence Epilepsy Rats from Strasbourg (GAERS); details: ref Roebuck et al., 2021, cited from earlier work
[15] = tested on: wildtype mice; details: 10 mg/kg; ref Laprairie et al., 2019; cited from earlier work
[16] = tested on: CB1 receptor; details: repeated exposure to low doses, ref Ghosh et al., 2013, Kinsey et al.; cited from earlier work
[17] = brain, wildtype mice, 5 mg/kg i.p.
[18] = brain, wildtype mice, 5 mg/kg i.p., converted from ng/mg brain assuming density of 1 g/mL
[19] = plasma, wildtype mice, 5 mg/kg i.p.

With `O=C(OC(C(F)(F)F)C(F)(F)F)N1CCN(Cc2ccc(C(F)(F)F)cc2N2CCCC2)CC1` [ABX-1431] the AUC ([1]; mouse, in vivo, ip, 5 mg/kg) was 483 ng·h/mL, the Cmax ([1]; mouse, in vivo, ip, 5 mg/kg) was 317 ± 40 ng/mL and the “brain half-life (in words)” value ([1]; mouse, in vivo, ip, 5 mg/kg) was “prolonged”. For the same molecule, the half-life ([1]; mouse, in vivo, ip, 5 mg/kg) was 47 min, the Cmax ([1]; mouse, in vivo, ip, 5 mg/kg, Cmax) was 468 ± 40 ng/mL and the “temperature threshold for thermally-induced seizures (GTCS)” value (“temperature threshold” for short) ([2]; 10 mg/kg i.p., vehicle 40.6 ± 0.1°C, p = 0.0008) was 41.3 ± 0.2 °C. The concentration at 60 min ([3]; 3 mg/kg i.p.) was 198 ± 31 ng/mL, the concentration at 60 min ([3]; 10 mg/kg i.p.) was 373 ± 53 ng/mL and the concentration at 60 min ([3]; 30 mg/kg i.p.) was 883 ± 114 ng/mL. The “Plasma Concentration” value [4] was 170 to 394 ng/mL, the “survival compared with untreated controls” value ([5]; P18 to P30, p = 0.6803) was “not different” and the “effect on spontaneous seizure (GTCS) frequency” value ([5]; 60-h recording, vs untreated, p = 0.0064) was “significantly increase”. The “proportion of seizures that progressed to full hindlimb extension” value ([5]; 93/272 seizures, untreated 45/83 (54%), p = 0.0011) was 34%, the “effect on proportion of mice that exhibited seizures” value ([5]; vs untreated, p = 0.6562) was “did not affect” and the “hippocampal 2-AG concentrations relative to vehicle-treated mice” value ([6]; acute 10 mg/kg i.p.) was 8 fold. For the same molecule, the “hippocampal 2-AG concentrations increase” value ([6]; acute 30 mg/kg i.p.) was 13 fold, the “hippocampal 2-AG concentrations increase” value ([6]; subchronic oral (350 mg/kg chow)) was 15 fold and the “effect on hippocampal anandamide concentrations” value [7] was “not affected”. The “effect on hippocampal CB1 receptor expression” value [8] was “significantly lowered”.
For `C=C(C)[C@@H]1CCC(C)=C[C@H]1c1c(O)cc(CCCCC)cc1O` [CBD, cannabidiol], the “effective dose in this model” value ([9]; ref Anderson et al., 2020, 2019a, Kaplan et al.) is given as 100 mg/kg.
For `O=[N+]([O-])CC(c1ccccc1)c1c(-c2ccccc2)[nH]c2ccccc12` (stereo not shown) [GAT211], the antinociceptive effect [10] is given as “synergistic”.
With `O=[N+]([O-])C[C@@H](c1ccccc1)c1c(-c2ccccc2)[nH]c2ccccc12` [GAT229] the t1/2 [1, 17] was 53 min, the tmax [1, 17] was 30 ng/mL and the AUC [1, 18] was 85 ^* μg min/mL. For the same molecule, the Cmax [1, 18] was 888 ± 90 ng/mL, the AUC [1, 19] was 1230 ng·h/mL and the Cmax [1, 19] was 858 ± 167 ng/mL. It also gave a t1/2 [1, 19] of 45 min, a tmax [1, 19] of 30 ng/mL and a brain-plasma ([1]; wildtype mice, 5 mg/kg i.p.) of 110%. For the same molecule, the brain-plasma ratio ([1]; wildtype mice, 5 mg/kg i.p.) was 1.1, the “temperature threshold” value ([2]; 30 mg/kg i.p., vehicle 41.1 ± 0.1°C, p = 0.0152) was 41.7 ± 0.2 °C and the “temperature threshold” value ([2]; 100 mg/kg i.p., vehicle 41.1 ± 0.1°C, p = 0.0059) was 41.8 ± 0.1 °C. For the same molecule, the “Plasma Concentration” value ([3]; 10 mg/kg i.p.) was 0.9 ± 0.1 µg/mL, the “Plasma Concentration” value ([3]; 30 mg/kg i.p. (suspension)) was 2.6 ± 0.5 µg/mL and the “Plasma Concentration” value ([3]; 100 mg/kg i.p. (suspension)) was 3.2 ± 0.2 µg/mL. For the same molecule, the “Plasma concentrations in experimental animals” value ([3]; 30 and 100 mg/kg doses) was 7.6–9.3 μM and 2.6–3.2 μg/mL, the “Plasma Concentration of GAT229” value ([3]; co-treatment GAT229 + ABX-1431 (30 mg/kg + 10 mg/kg)) was 2.3 ± 0.3 µg/mL and the aqueous solubility [11] was “poor”. The oral bioavailability [12] was “poor”, the EC50 [13] was about 295 nM and the “association with sedation or catalepsy” value ([14]; GAERs model) was “not associated”. For the same molecule, the “effect against absence seizures” value [14] was “anticonvulsant effects” and the “effect on locomotor activity” value [15] was “reduced”.
For `O=C(Oc1ccc([N+](=O)[O-])cc1)N1CCC(C(O)(c2ccc3c(c2)OCO3)c2ccc3c(c2)OCO3)CC1` [JZL184], the “CB1 receptor downregulation and desensitization” value [16] is given as “does not occur”.
For `CN1C(=O)CC(=O)N(c2ccccc2)c2cc(Cl)ccc21` [clobazam], the “effective dose in this model” value ([9]; ref Anderson et al., 2019a, Hawkins et al.) is listed as 1 mg/kg.
